Source: ChEMBL document CHEMBL1136463, “The relationship between physicochemical properties, in vitro activity and pharmacokinetic profiles of analogues of diamine-containing efflux pump inhibitors” (Bioorg Med Chem Lett, 2003)

Assays:
[1] = Ionization constant (pKa1) of compound was determined; format: physicochemical; conditions: read-out: pKa1
[2] = Ionization constant (pKa2) of compound was determined; format: physicochemical; conditions: read-out: pKa2
Pseudomonas aeruginosa = experiment: Minimum potentiation concentration required to reduce (potentiate) the activity of antibacterial drug-levofloxacin for Pseudomonas aeruginosa by n-fold in the absence of horse serum; format: functional
Rattus norvegicus [3] = experiment: Area under curve (AUC) at a dose 1 mg/kg was determined in rat kidney; format: ADME, organism-based; set-up: dose 1 mg/kg; conditions: in vivo
How it was run: (§1)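 Male Sprague–Dawley rats with femoral and jugular venous catheters (5 rats), dosed alone or in cassettes of up to five compounds by 2 h constant-rate femoral vein infusion at 1 to 10 mg/kg. One rat killed at 0.25, 2, 8, 16 and 24 h after infusion start. Liver, kidney and lung homogenates assayed by HPLC/MS/MS. Tissue AUC0–24 h normalized to 1 mg/kg.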

Rattus norvegicus [4] = experiment: Area under curve (AUC) at a dose 1 mg/kg was determined in rat liver; format: ADME, organism-based; set-up: dose 1 mg/kg; conditions: in vivo; how it was run: as §1
Rattus norvegicus [5] = experiment: Area under curve (AUC) at a dose 1 mg/kg was determined in rat lung; format: ADME, organism-based; set-up: dose 1 mg/kg; conditions: in vivo; how it was run: as §1
[6] = Partition coefficient (logP); format: physicochemical; conditions: octanol/water
[7] = Partition coefficient (logD); format: physicochemical; conditions: octanol/water
[8] = T1/2 (half life) of compound after 2 hr iv infusion of 8.4 mg/kg in three rat; format: ADME, organism-based; set-up: dose 8.4 mg/kg, route intravenous; conditions: in vivo
[9] = Clearance (Cl) of compound after 2 h iv infusion of 8.4 mg/kg in three rat; format: ADME, organism-based; set-up: dose 8.4 mg/kg, route intravenous; conditions: in vivo
[10] = Steady state volume distribution (Vss) of compound after 2 hr iv infusion of 8.4 mg/kg in three rat; format: ADME, organism-based; set-up: dose 8.4 mg/kg, route intravenous; conditions: in vivo, read-out: Vss

Row | SMILES | pKa [1] | pKa [2] | MPC (Pseudomonas aeruginosa) | AUC (Rattus norvegicus [3]) | AUC (Rattus norvegicus [4]) | AUC (Rattus norvegicus [5]) | logP [6] | logD [7] | half-life [8] | clearance [9] | Vd [10]
1 | NCC(=O)N1CCNCC1C(=O)N[C@H](CCc1ccccc1)C(=O)Nc1cnc2ccccc2c1 (stereo partly drawn) | 8.2 | 6.3 | 20 µg/mL |  |  |  |  |  |  |  | 
2 | NCC(=O)N1C[C@@H](N)C[C@@H]1C(=O)N[C@H](CCc1ccccc1)C(=O)Nc1cnc2ccccc2c1 | 8.1 | 7.1 | 10 µg/mL | 79 mg·h/kg | 20 mg·h/kg | 3 mg·h/kg | 1.8 | 0.9 |  |  | 
3 | N[C@@H]1CN[C@@H](CC(=O)N[C@H](CCc2ccccc2)C(=O)Nc2cnc3ccccc3c2)C1 | 9.3 | 6.3 | 5 µg/mL |  |  |  |  |  |  |  | 
4 | N[C@@H]1CN[C@@H](C(=O)N[C@H](CCc2ccccc2)C(=O)Nc2cnc3ccccc3c2)C1 | 8.8 | 5.2 | >40 µg/mL | 25 mg·h/kg | 13 mg·h/kg | 14 mg·h/kg | 2.3 | 1.1 |  |  | 
5 | NC[C@@H]1CN[C@@H](C(=O)N[C@H](CCc2ccccc2)C(=O)Nc2cnc3ccccc3c2)C1 | 9.6 | 6.8 | 5 µg/mL |  |  |  |  |  |  |  | 
6 | NC[C@@H]1CN[C@@H](C(=O)N[C@H](CCc2ccccc2)C(=O)Nc2ccc3ncccc3c2)C1 | 9.6 | 6.9 | 10 µg/mL | 56 mg·h/kg | 22 mg·h/kg | 15 mg·h/kg | 2.3 | 0.5 | 43.8 min | 26.7 mL/min/kg | 0.5 L/kg
7 | NCC(=O)N1C[C@@H](CN)C[C@@H]1C(=O)N[C@H](CCc1ccccc1)C(=O)Nc1ccc2ncccc2c1 | 9 | 7.7 | 10 µg/mL | 100 mg·h/kg | 26 mg·h/kg | 4 mg·h/kg | 1.2 | -0.5 |  |  | 
8 | NCC(=O)N1C[C@@H](N)C[C@@H]1C(=O)N[C@H](CCc1ccccc1)C(=O)Nc1ccc2ncccc2c1 | 8.2 | 7.2 | 20 µg/mL | 96 mg·h/kg | 12 mg·h/kg | 4 mg·h/kg | 1.4 | 0.5 |  |  | 
9 | NCC(=O)N1CCNC(C(=O)N[C@H](CCc2ccccc2)C(=O)Nc2cnc3ccccc3c2)C1 (stereo partly drawn) | 8.5 | 5.4 | >40 µg/mL |  |  |  |  |  |  |  | 
10 | Cc1cc2nc([C@@H](CCc3ccccc3)NC(=O)[C@H]3C[C@H](N)CN3C(=O)CN)[nH]c2cc1C |  |  | 5 µg/mL | 133 mg·h/kg | 176 mg·h/kg | 5 mg·h/kg | 2.8 | 1.9 |  |  | 
11 | C[C@@H](N)C(=O)N[C@H](CCc1ccccc1)C(=O)Nc1cnc2ccccc2c1 |  |  |  | 8.5 mg·h/kg | 5.5 mg·h/kg |  |  |  |  |  | 
